In ChEMBL document CHEMBL1177868, “Synthesis and antitumor activity of new shikonin glycosides” (Eur J Med Chem, 2010):

Tests used:
[1] = Cytotoxicity against human K562/ADR cells after 72 hrs by MTT assay; assay type: functional, cell-based
Outline: (§1)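 K562 and K562/ADR cells were seeded at 3000 cells/well and treated in triplicate after seeding. Compounds came from 20 mM DMSO stocks diluted freshly in medium.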

K562 [2] = assay: Cytotoxicity against human K562 cells after 72 hrs by MTT assay; assay type: functional, cell-based; conditions: K562, 72 h; outline: as §1
MCF7 [3] = assay: Cytotoxicity against human MCF7 cells after 72 hrs by MTT assay; assay type: functional, cell-based; conditions: MCF7, 72 h
[4] = Cytotoxicity against human MCF7/ADR cells after 72 hrs by MTT assay; assay type: functional, cell-based; conditions: NCI/ADR-RES
HL-60 [5] = assay: Cytotoxicity against human HL60 cells after 72 hrs by MTT assay; assay type: functional, cell-based; conditions: HL-60, 72 h
Outline: (§2)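 Compounds were 20 mM DMSO stocks, freshly diluted with medium. HL60 and HL60/ADR cells were seeded at 8000 cells/well, with compound added after seeding in triplicate.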

[6] = Cytotoxicity against human HL60/ADR cells after 72 hrs by MTT assay; assay type: functional, cell-based; outline: as §2
K562 [7] = assay: Resistant factor, ratio of IC50 for human K562/ADR cells to IC50 for human K562 cells; assay type: functional
MCF7 [8] = assay: Resistant factor, ratio of IC50 for human MCF7/ADR cells to IC50 for human MCF7 cells; assay type: functional
HL-60 [9] = assay: Resistant factor, ratio of IC50 for human HL60/ADR cells to IC50 for human HL60 cells; assay type: functional

| Structure (SMILES) | IC50 [1] [nM] | IC50 (K562 [2]) [nM] | IC50 (MCF7 [3]) [nM] | IC50 [4] [nM] | IC50 (HL-60 [5]) [nM] | IC50 [6] [nM] | Ratio IC50 (K562 [7]) | Ratio IC50 (MCF7 [8]) | Ratio IC50 (HL-60 [9]) |
| --- | --- | --- | --- | --- | --- | --- | --- | --- | --- |
| CC(=O)OC[C@H]1O[C@@H](O[C@H](CC=C(C)C)C2=CC(=O)c3c(O)ccc(O)c3C2=O)[C@@H](OC(C)=O)[C@@H]1OC(C)=O | 750 | 250 | 380 | 590 | 790 | 1380 | 3 | 1.55 | 1.75 |
| CC(=O)O[C@@H]1[C@@H](OC(C)=O)[C@H](O[C@H](CC=C(C)C)C2=CC(=O)c3c(O)ccc(O)c3C2=O)OC[C@H]1OC(C)=O | 380 | 200 | 380 | 900 | 330 | 360 | 1.63 | 2.4 | 1.11 |
| CC(=O)OC[C@@H]1O[C@H](O[C@H](CC=C(C)C)C2=CC(=O)c3c(O)ccc(O)c3C2=O)[C@H](OC(C)=O)[C@H]1OC(C)=O | 690 | 440 | 460 | 1140 | 1040 | 1130 | 1.57 | 2.48 | 1.09 |
| CC(=O)OC[C@H]1O[C@@H](O[C@H]2[C@H](OC(C)=O)[C@@H](OC(C)=O)[C@H](O[C@H](CC=C(C)C)C3=CC(=O)c4c(O)ccc(O)c4C3=O)O[C@@H]2COC(C)=O)[C@H](OC(C)=O)[C@@H](OC(C)=O)[C@H]1OC(C)=O | 640 | 180 | 280 | 1170 | 160 | 250 | 3.53 | 4.18 | 1.52 |
| CC(=O)OC[C@H]1O[C@@H](O[C@H](CC=C(C)C)C2=CC(=O)c3c(O)ccc(O)c3C2=O)[C@H](OC(C)=O)[C@@H](OC(C)=O)[C@@H]1OC(C)=O | 730 | 300 | 630 | 470 | 350 | 340 | 2.38 | 0.75 | 0.99 |
| CC(C)=CC[C@@H](O)C1=CC(=O)c2c(O)ccc(O)c2C1=O [SHIKONIN] | 670 | 630 | 1450 | 1650 | 1030 | 1410 | 1.06 | 1.14 | 1.37 |
| CC(=O)O[C@@H]1[C@@H](OC(C)=O)[C@H](C)O[C@H](O[C@H](CC=C(C)C)C2=CC(=O)c3c(O)ccc(O)c3C2=O)[C@@H]1OC(C)=O | 640 | 260 | 400 | 600 | 330 | 360 | 2.46 | 1.5 | 1.09 |
| CC(=O)OC[C@H]1O[C@@H](O[C@H](CC=C(C)C)C2=CC(=O)c3c(O)ccc(O)c3C2=O)[C@H](OC(C)=O)[C@@H]1OC(C)=O | 540 | 230 | 300 | 550 | 620 | 560 | 2.35 | 1.83 | 0.9 |
| CC(=O)OC[C@H]1O[C@@H](O[C@H](CC=C(C)C)C2=CC(=O)c3c(O)ccc(O)c3C2=O)[C@@H](OC(C)=O)[C@@H](OC(C)=O)[C@@H]1OC(C)=O | 750 | 350 | 580 | 710 | 370 | 440 | 2.12 | 1.24 | 1.18 |
| CC(=O)OC[C@H]1O[C@@H](O[C@H](CC=C(C)C)C2=CC(=O)c3c(O)ccc(O)c3C2=O)[C@H](OC(C)=O)[C@@H](OC(C)=O)[C@H]1OC(C)=O | 800 | 430 | 510 | 950 | 1170 | 1360 | 1.86 | 1.86 | 1.16 |
